# Reference: ChEMBL document CHEMBL5046272, “Discovery of Potent, Selective, and In Vivo Efficacious AKT Kinase Protein Degraders via Structure-Activity Relationship Studies” (J Med Chem, 2022)
# Active and inactive are the calls of the source. The rule behind the calls is not given here.
# What was measured:
# [1] = biological target: RAC-gamma serine/threonine-protein kinase (Homo sapiens, UniProt Q9Y243); experiment: Binding affinity to DNA-tagged AKT3 (unknown origin) assessed as dissociation constant by q-PCR based competitive binding assay
# Procedure, shortened: (§1)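 KINOMEscan competition binding: DNA-tagged kinase competes between test compound and an immobilized active-site ligand, with bound kinase read by qPCR of the tag. Kd fitted from an 11-point threefold dilution series (top 30 μM) plus three DMSO control points, run in duplicate.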
# [2] = biological target: RAC-alpha serine/threonine-protein kinase (Homo sapiens, UniProt P31749); experiment: Binding affinity to DNA-tagged AKT1 (unknown origin) assessed as dissociation constant by q-PCR based competitive binding assay; procedure, shortened: as §1
# [3] = Protac activity at CRBN/AKT in human BT-474 cells assessed as reduction in AKT protein level at 1 to 10 uM measured after 24 hrs by Western blot analysis; details: dose 1-10 µM
# [4] = Protac activity at CRBN/AKT in human BT-474 cells assessed as inhibition of downstream signalling by measuring reduction in PRAS40 phosphorylation at T246 residue at 1 to 10 uM measured after 24 hrs Western blot analysis; details: dose 1-10 µM
# BT-474 = experiment: Inhibition of colony formation in human BT-474 cells at 0.1 to 10 uM incubated for 14 days by replacing culture medium for every 2 days by crystal violet staining based assay; type: functional, cell-based; details: dose 0.1-10 µM, time 14.0 day
# Procedure, shortened: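 BT474 cells cultured 14 days with compound. Medium plus compound was replaced every 2 days. Viable cells were then stained with 0.5% crystal violet.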
# [5] = biological target: T1, von Hippel-Lindau disease tumor suppressor/AKT (Homo sapiens) (UniProt P31751+Q9Y243+P31749+P40337); experiment: Protac activity at VHL/AKT in human BT-474 cells assessed as reduction in total AKT protein level at 1 to 10 uM measured after 24 hrs by Western blot analysis; type: cell-based; details: dose 1-10 µM
# Procedure, shortened: (§2)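 BT474 cells treated 24 h at 1, 5 or 10 μM, alongside AZD5363 (1 μM) and the matching E3 ligand VHL-1 or pomalidomide (1 μM). Lysates in urea/SDS sample buffer were run on 4–12% Bis-Tris gels and blotted to PVDF. Blots probed for total AKT, P-AKT S473, P-PRAS40 T246 and P-S6 S240/244, with β-actin loading control and chemiluminescent detection.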
# [6] = biological target: T1, von Hippel-Lindau disease tumor suppressor/AKT (Homo sapiens); experiment: Protac activity at VHL/AKT in human BT-474 cells assessed as inhibition of downstream signalling by measuring reduction in PRAS40 phosphorylation at T246 residue at 5 uM measured after 24 hrs Western blot analysis; type: cell-based; procedure, shortened: as §2
# [7] = Protac activity at CRBN/AKT in human BT-474 cells assessed as reduction in AKT protein level at 10 uM measured after 24 hrs by Western blot analysis
# PC-3 = experiment: Antiproliferative activity against human PC-3 cells assessed as inhibition of cell growth measured after 5 days by IncuCyte zoom live cell analysis; type: functional; details: PC-3, 120 h, time 5 day
# Procedure, shortened: (§3)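 Cells grown in DMEM with 10% FBS at 37 °C, 5% CO₂. Seeded at 1–3 × 10³ cells/well in triplicate with serial compound dilutions for 5 days. Growth was taken as confluence from IncuCyte phase-contrast images of live cells. Three independent experiments.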
# MDA-MB-468 = experiment: Antiproliferative activity against human MDA-MB-468 cells assessed as cell growth by measured after 5 days by IncuCyte zoom live cell analysis; type: functional; details: MDA-MB-468, 120 h, time 5 day; procedure, shortened: as §3
# [8] = Tmax in Swiss albino mouse at 75 mg/kg, ip administered as single dose measured upto 12 hrs by LC-MS/MS analysis; type: ADME, organism-based; details: in vivo
# Procedure, shortened: (§4)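 Male Swiss Albino mice, single IP dose of HCl salt in 5% DMA/5% Solutol HS-15/90% normal saline. Plasma (~60 μL) drawn from three mice per time point at 0.5, 1, 2, 4, 8 and 12 h. Samples were held below −70 °C and quantified by LC–MS/MS (LLOQ 10.18 ng/mL). Parameters come from non-compartmental analysis of mean concentrations.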
# [9] = Cmax in Swiss albino mouse at 75 mg/kg, ip administered as single dose measured upto 12 hrs by LC-MS/MS analysis; type: ADME, organism-based; parameters: route intraperitoneal, dose 75 mg/kg, time <=12; details: in vivo; procedure, shortened: as §4
# [10] = AUC in Swiss albino mouse at 75 mg/kg, ip administered as single dose measured upto 12 hrs post injection by LC-MS/MS analysis; type: ADME, organism-based; parameters: route intraperitoneal, dose 75 mg/kg, time <=12; details: in vivo; procedure, shortened: as §4
# [11] = Drug exposure in Swiss albino mouse plasma at 75 mg/kg, ip administered as single dose measured upto 12 hrs by LC-MS/MS analysis; type: ADME, organism-based; details: in vivo; procedure, shortened: as §4
# [12] = Toxicity in immunocompromised NU/J mouse xenografted with human PC-3 cells assessed as body weight loss at 75 mg/kg, ip administered once daily for 22 days; type: organism-based; details: in vivo, 528 h, time 22 day
# Procedure, shortened: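 Male NU/J nude mice, 6 weeks old, engrafted with PC-3 cells. Randomized at ~100 mm³ tumors to vehicle (n = 6) or 75 mg/kg IP once daily (n = 7) for 22 days. Body weight compared at study start and end. Unblinded.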
# Chain of RAC-alpha serine/threonine-protein kinase (P31749 whole entry): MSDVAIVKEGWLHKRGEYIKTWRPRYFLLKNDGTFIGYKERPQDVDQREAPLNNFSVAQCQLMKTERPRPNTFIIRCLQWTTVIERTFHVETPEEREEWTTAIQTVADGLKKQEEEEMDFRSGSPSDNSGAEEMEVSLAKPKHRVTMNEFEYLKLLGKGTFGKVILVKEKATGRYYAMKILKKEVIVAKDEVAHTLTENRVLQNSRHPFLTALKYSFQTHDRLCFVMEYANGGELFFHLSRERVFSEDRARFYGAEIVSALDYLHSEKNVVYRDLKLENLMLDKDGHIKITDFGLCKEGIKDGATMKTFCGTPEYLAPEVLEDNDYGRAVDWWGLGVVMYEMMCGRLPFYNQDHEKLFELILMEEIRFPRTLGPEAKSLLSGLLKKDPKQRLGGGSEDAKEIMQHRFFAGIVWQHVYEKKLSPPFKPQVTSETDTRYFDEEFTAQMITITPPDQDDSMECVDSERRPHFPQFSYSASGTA
# Chain of RAC-gamma serine/threonine-protein kinase (Q9Y243 whole entry): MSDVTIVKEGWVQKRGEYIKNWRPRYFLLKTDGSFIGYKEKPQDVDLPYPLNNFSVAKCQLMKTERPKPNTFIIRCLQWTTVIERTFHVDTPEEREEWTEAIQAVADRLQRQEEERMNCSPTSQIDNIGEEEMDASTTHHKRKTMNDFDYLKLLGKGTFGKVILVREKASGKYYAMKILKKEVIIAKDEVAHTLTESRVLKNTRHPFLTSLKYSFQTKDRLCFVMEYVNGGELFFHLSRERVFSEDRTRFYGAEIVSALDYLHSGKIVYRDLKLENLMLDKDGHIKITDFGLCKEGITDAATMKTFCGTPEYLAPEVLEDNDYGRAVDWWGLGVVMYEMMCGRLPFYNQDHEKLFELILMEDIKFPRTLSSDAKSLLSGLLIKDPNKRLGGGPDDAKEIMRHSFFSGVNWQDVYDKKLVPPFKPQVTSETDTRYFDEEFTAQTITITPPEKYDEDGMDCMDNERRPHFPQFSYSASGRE
structure (smiles),measurement,setting,value
CN1C(=O)CCC(N2C(=O)c3cccc(NCCOCCOCCOCCOCCOCCC(=O)N4CCN(CC[C@H](NC(=O)C5(N)CCN(c6ncnc7[nH]ccc67)CC5)c5ccc(Cl)cc5)CC4)c3C2=O)C1=O (stereo partly drawn),Kd,[1],0.023 µM
same,Kd,[2],0.0055 µM
NC1(C(=O)N[C@@H](CCN2CCN(C(=O)CCCNc3cccc4c3C(=O)N(C3CCC(=O)NC3=O)C4=O)CC2)c2ccc(Cl)cc2)CCN(c2ncnc3[nH]ccc23)CC1 (stereo partly drawn),Activity,[3],Active
same,inhibition,[4],Active
Cc1ncsc1-c1ccc(CNC(=O)[C@@H]2C[C@@H](O)CN2C(=O)[C@@H](NC(=O)CCCCCCCCCC(=O)N2CCN(CC[C@H](NC(=O)C3(N)CCN(c4ncnc5[nH]ccc45)CC3)c3ccc(Cl)cc3)CC2)C(C)(C)C)cc1,inhibition,BT-474,Active
Cc1ncsc1-c1ccc(CNC(=O)[C@@H]2C[C@@H](O)CN2C(=O)[C@@H](NC(=O)CCCCCCCCCCCC(=O)N2CCN(CC[C@H](NC(=O)C3(N)CCN(c4ncnc5[nH]ccc45)CC3)c3ccc(Cl)cc3)CC2)C(C)(C)C)cc1,inhibition,BT-474,Active
Cc1ncsc1-c1ccc(CNC(=O)[C@@H]2C[C@@H](O)CN2C(=O)[C@@H](NC(=O)CCCCCC(=O)N2CCN(CC[C@H](NC(=O)C3(N)CCN(c4ncnc5[nH]ccc45)CC3)c3ccc(Cl)cc3)CC2)C(C)(C)C)cc1,Activity,[5],Active
same,inhibition,[6],inactive
NC1(C(=O)N[C@@H](CCN2CCN(C(=O)CCOCCNc3cccc4c3C(=O)N(C3CCC(=O)NC3=O)C4=O)CC2)c2ccc(Cl)cc2)CCN(c2ncnc3[nH]ccc23)CC1 (stereo partly drawn),Activity,[7],Active
Cc1ncsc1-c1ccc([C@H](C)NC(=O)[C@@H]2C[C@@H](O)CN2C(=O)[C@@H](NC(=O)CCCCCCCCCC(=O)N2CCN(CC[C@H](NC(=O)C3(N)CCN(c4ncnc5[nH]ccc45)CC3)c3ccc(Cl)cc3)CC2)C(C)(C)C)cc1,inhibition,BT-474,Active
NC1(C(=O)N[C@@H](CCN2CCN(C(=O)CCOCCOCCOCCOCCOCCOc3cccc4c3C(=O)N(C3CCC(=O)NC3=O)C4=O)CC2)c2ccc(Cl)cc2)CCN(c2ncnc3[nH]ccc23)CC1 (stereo partly drawn),Activity,[7],inactive
same,inhibition,BT-474,inactive
NC1(C(=O)N[C@@H](CCO)c2ccc(Cl)cc2)CCN(c2nc[nH]c3nccc2-3)CC1 [CAPIVASERTIB],GI50,PC-3,6.5 µM
same,GI50,MDA-MB-468,3.8 µM
Cc1ncsc1-c1ccc(CNC(=O)[C@@H]2C[C@@H](OCc3ccccc3)CN2C(=O)[C@@H](NC(=O)CCCCCCCCCCC(=O)N2CCN(CC[C@H](NC(=O)C3(N)CCN(c4ncnc5[nH]ccc45)CC3)c3ccc(Cl)cc3)CC2)C(C)(C)C)cc1,Kd,[1],2.9 µM
same,Kd,[2],0.15 µM
Cc1ncsc1-c1ccc(CNC(=O)[C@@H]2C[C@@H](O)CN2C(=O)[C@@H](NC(=O)CCCCCCCCCCC(=O)N2CCN(CC[C@H](NC(=O)C3(N)CCN(c4ncnc5[nH]ccc45)CC3)c3ccc(Cl)cc3)CC2)C(C)(C)C)cc1,Tmax,[8],2 h
same,Cmax,[9],7 µM
same,AUC,[10],63600 ng·h/mL
same,GI50,PC-3,0.8 µM
same,inhibition,BT-474,Active
same,Activity,[11],3.7 µM
same,Activity,[12],Non-Toxic
same,GI50,MDA-MB-468,1 µM
NC1(C(=O)N[C@@H](CCN2CCN(C(=O)CCOCCOCCOCCOCCOCCNc3cccc4c3C(=O)N(C3CCC(=O)NC3=O)C4=O)CC2)c2ccc(Cl)cc2)CCN(c2ncnc3[nH]ccc23)CC1 (stereo partly drawn),GI50,PC-3,10.8 µM
same,GI50,MDA-MB-468,4.8 µM
NC1(C(=O)N[C@@H](CCN2CCN(C(=O)CCCCCNc3cccc4c3C(=O)N(C3CCC(=O)NC3=O)C4=O)CC2)c2ccc(Cl)cc2)CCN(c2ncnc3[nH]ccc23)CC1 (stereo partly drawn),Activity,[3],Active
same,inhibition,[4],Active
NC1(C(=O)N[C@@H](CCN2CCN(C(=O)CCOCCOCCOCCOCCOCCCc3cccc4c3C(=O)N(C3CCC(=O)NC3=O)C4=O)CC2)c2ccc(Cl)cc2)CCN(c2ncnc3[nH]ccc23)CC1 (stereo partly drawn),Activity,[7],inactive
same,inhibition,BT-474,inactive
Cc1ncsc1-c1ccc(CNC(=O)[C@@H]2C[C@@H](O)CN2C(=O)[C@@H](NC(=O)CCCCC(=O)N2CCN(CC[C@H](NC(=O)C3(N)CCN(c4ncnc5[nH]ccc45)CC3)c3ccc(Cl)cc3)CC2)C(C)(C)C)cc1,Activity,[5],Active
same,inhibition,[6],inactive
NC1(C(=O)N[C@@H](CCN2CCN(C(=O)CCOCCOCCOCCOCCOCCNc3cccc4c3CN(C3CCC(=O)NC3=O)C4=O)CC2)c2ccc(Cl)cc2)CCN(c2ncnc3[nH]ccc23)CC1 (stereo partly drawn),Activity,[7],inactive
